We go through two substances from ChEMBL document CHEMBL3826940, “Amphipathicity Determines Different Cytotoxic Mechanisms of Lysine- or Arginine-Rich Cationic Hydrophobic Peptides in Cancer Cells” (J Med Chem, 2016).

What is called IC50 is the midpoint of a concentration-inhibition curve. In general, HC50 refers to the concentration giving 50% haemolysis. High values mean weaker haemolysis, low ones stronger haemolysis.

The source made the active and inactive calls. The rule behind the calls is not given here.

For data set [1], the system named is HeLa. In words: Cytotoxicity against human HeLa cells assessed as cell viability after 24 hrs by MTT assay. Type of data set: functional, cell-based. The method, boiled down:
(§1)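 MTT viability assay. Cells were seeded at 1 × 10^4 cells/well in complete medium and grown 24 h. Medium was replaced with fresh medium containing peptide over a concentration series and incubated 24 h. MTT (5 mg/mL) was added for 4 h, formazan was dissolved in DMSO, and A490 was read. IC50 was derived from mean ± SD of three independent experiments.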

Data set [2] concerns MCF7. Put plainly: Cytotoxicity against human MCF7 cells assessed as cell viability after 24 hrs by MTT assay. It counts as functional, cell-based. The method, boiled down:
as §1
For orientation: Tetrazolium assays rely on reduction of a dye to a coloured formazan, in cell work by metabolically active cells.

The subject of data set [3] is A549. In words: Cytotoxicity against human A549 cells assessed as cell viability after 24 hrs by MTT assay. Type of data set: functional, cell-based. The essentials:
as §1

The nature of data set [4]: Cytotoxicity against HLF assessed as cell viability after 24 hrs by MTT assay. On the set-up: species or system Homo sapiens. The method, boiled down: as §1
Data set [5] in a line: Cytotoxicity against human 293T cells assessed as cell viability after 24 hrs by MTT assay. Type of data set: cell-based, HEK-293T. The method, boiled down:
as §1

Data set [6] has as its system HUVEC. Put plainly: Cytotoxicity against HUVEC assessed as cell viability after 24 hrs by MTT assay. It counts as cell-based, Homo sapiens. The method, boiled down:
as §1

Data set [7] is described as follows: Hemolytic activity in mouse RBC at 0.39 to 50 uM after 1 hr. It counts as ADME, cell-based. The settings on record: erythrocyte. The essentials:
(§2)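 Heparinized fresh mouse blood: RBCs were washed three times in 0.9% saline and diluted to 4.0 × 10^8 cells/mL. Peptides at various concentrations were incubated with the RBCs 1 h at 37 °C. After centrifugation at 1000 rpm for 10 min, supernatant absorbance was read at 540 nm, with 1% Triton X-100 set as 100% hemolysis.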

Data set [8] has as its system HeLa. In words: Induction of morphological changes in human HeLa cells assessed as membrane leakage at 5 uM after 30 mins by microscopic method. It counts as functional, cell-based. The method, boiled down:
(§3)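 HeLa cells were co-incubated with 5 μM peptide for 30 min. Morphology was then examined under the microscope.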

For data set [9], the system named is HeLa. Put plainly: Induction of morphological changes in human HeLa cells assessed as membrane fragmentation at 5 uM after 30 mins by microscopic method. Type of data set: functional, cell-based. The method, boiled down:
as §3

Data set [10] concerns HeLa. In words: Cytotoxicity against human HeLa cells assessed as cell mortality at 5 uM after 5 mins by Hoechst 33342/propidium iodide staining-based assay. It counts as functional. The essentials: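 HeLa cells treated with 5 μM peptide were co-stained with Hoechst 33342 (stains all nuclei) and propidium iodide (stains only membrane-compromised cells). Fluorescence imaging was done at time points up to 30 min.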

In data set [11] the test system is HeLa. Put plainly: Cytotoxicity against human HeLa cells assessed as cell mortality at 5 uM after 5 mins by MTT assay. It counts as functional, cell-based.
Data set [12] is described as follows: Drug uptake in plasma membrane of human HeLa cells at 5 uM after 2 to 30 mins using iridium dye labeled compound by confocal microscopic method. Type of data set: ADME, cell-based. The essentials:
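Peptides were labelled at the N-terminal His with [Ir(ppy)2(H2O)2]OTf: 200 μM each, mixed 1:1 in PBS, 2 h at 37 °C in the dark. HeLa cells (1 × 10^5 per dish, grown 24 h) were exposed to 5 μM labelled peptide. Live-cell confocal images were taken at 0, 5 and 15 min (excitation 403 nm, emission 500–560 nm).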

Data set [13] relates to HeLa. Put plainly: Induction of apoptosis in human HeLa cells assessed as caspase-3 activation at 5 uM measured up to 4 hrs by caspase-glo assay. Type of data set: functional, cell-based. The method, boiled down: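 Cells in 96-well plates were exposed to 5 μM peptide for 5, 10, 15 or 30 min, or 1, 2, 3 or 4 h. Caspase-Glo 3/7 reagent was added, the plate shaken 30 s and incubated 2 h at room temperature, and luminescence was read.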

For data set [14], the system named is HeLa. Put plainly: Cytotoxicity against human HeLa cells assessed as lethality at 5 uM at 0 degC after 30 mins by MTT assay. It counts as functional, cell-based. The essentials: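 HeLa cells were incubated with peptide over a range of concentrations at 0 or 37 °C for 30 min. Lethality was then measured by MTT, with A490 read after DMSO solubilization.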

Data set [15] can be described thus: Hemolytic activity in mouse RBC after 1 hr. It counts as ADME, cell-based, Erythrocyte. Particulars: red blood cells. The essentials: as §2

Take H-HGGKLLKLLKKLLKLLK-NH2: the half-inhibitory concentration (IC50) in data set [1] stood at 3.3 µM. Besides, the outcome in [2] and in data set [3] was Active. The Activity entry in data set [4] (human, hlf) is on record as “Toxic”; in data set [5] (human, hek-293t) it was “Toxic”; in data set [6] (human, huvec) it was “Toxic”; in data set [7] it was “Toxic”.
Consider H-HGGRLLRLLRRLLRLLR-NH2, for which the IC50 in data set [1] is 3.7 µM; in [2] (MCF7, 24 h) it was 2.5 µM; in data set [3] (A549, 24 h), 4.3 µM; in data set [4] (Homo sapiens, HLF), 6.3 µM; in data set [5] (Homo sapiens, HEK-293T) it was 9.6 µM; in data set [6] (Homo sapiens, HUVEC), 8.4 µM. Moreover, the result in data set [8], in data set [9], in data set [10], in [11] and in [14] was Active. In [12], the Drug uptake entry is given as “Active”. Moreover, in data set [13], the result was inactive. This substance registered a concentration for 50% haemolysis (HC50) at 1 h in data set [15] of 2900 nM.
